How the values were obtained:
Pseudomonas aeruginosa [1] = experiment: Synergistic antibacterial activity against wild type Pseudomonas aeruginosa PAO1 assessed as fractional inhibitory concentration index in presence of rifampicin incubated for 18 hrs by broth microdilution method; type: functional
In short: (§1)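 Checkerboard synergy assay. Antibiotic and adjuvant in twofold dilutions in Mueller-Hinton broth. Inoculum 5 × 10^5 CFU/mL from a 0.5 McFarland suspension, 18 h at 37 °C, MIC read by turbidity and confirmed at 590 nm. FIC = MIC in combination / MIC alone for each agent, FICI = sum. Interpreted as ≤0.5 synergy, 0.5–4 no interaction, >4 antagonism.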

Pseudomonas aeruginosa [2] = experiment: Antimicrobial activity against wild type Pseudomonas aeruginosa PAO1 incubated for 18 hrs by broth microdilution method; type: functional; settings: PAO1, 18 h
In short: (§2)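 Broth microdilution per CLSI: overnight cultures set to 0.5 McFarland in saline, diluted 1:50 in Mueller-Hinton broth to a final 5 × 10^5 CFU/mL, added to 2-fold serial dilutions, incubated 18 h at 37 °C; MIC is the lowest concentration without visible turbidity, confirmed at 590 nm.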

Pseudomonas aeruginosa [3] = experiment: Synergistic antibacterial activity against MDR/XDR Pseudomonas aeruginosa isolate PA259-96918 harboring GyrA T83I mutant assessed as fractional inhibitory concentration index in presence of ciprofloxacin incubated for 18 hrs by broth microdilution method; type: functional; in short: as §1
Pseudomonas aeruginosa [4] = experiment: Synergistic antibacterial activity against wild type Pseudomonas aeruginosa PAO1 assessed as fractional inhibitory concentration index in presence of moxifloxacin incubated for 18 hrs by broth microdilution method; type: functional; in short: as §1
Pseudomonas aeruginosa [5] = experiment: Synergistic antibacterial activity against MDR/XDR Pseudomonas aeruginosa isolate 91433 devoid of GyrA T83I mutant assessed as fractional inhibitory concentration index in presence of rifampicin incubated for 18 hrs by broth microdilution method; type: functional; in short: as §1
Pseudomonas aeruginosa [6] = experiment: Antimicrobial activity against MDR/XDR Pseudomonas aeruginosa isolate 101243 devoid of GyrA Thr83Ile mutant incubated for 18 hrs by broth microdilution method; type: functional; settings: isolate 101243, 18 h; in short: as §2
Pseudomonas aeruginosa [7] = experiment: Synergistic antibacterial activity against MDR/XDR Pseudomonas aeruginosa isolate 101243 devoid of GyrA T83I mutant assessed as fractional inhibitory concentration index in presence of moxifloxacin incubated for 18 hrs by broth microdilution method; type: functional; in short: as §1
Pseudomonas aeruginosa [8] = experiment: Synergistic antibacterial activity against MDR/XDR Pseudomonas aeruginosa isolate PA259-96918 harboring T83I mutant assessed as fractional inhibitory concentration index in presence of rifampicin incubated for 18 hrs by broth microdilution method; type: functional; in short: as §1
Pseudomonas aeruginosa [9] = experiment: Synergistic antibacterial activity against MDR/XDR Pseudomonas aeruginosa isolate 100036 harboring GyrA T83I mutant assessed as fractional inhibitory concentration index in presence of moxifloxacin incubated for 18 hrs by broth microdilution method; type: functional; in short: as §1
[10] = Retention time of the compound by HPLC analysis; type: physicochemical
Pseudomonas aeruginosa [11] = experiment: Synergistic antibacterial activity against MDR/XDR Pseudomonas aeruginosa isolate 101243 devoid of GyrA T83I mutant assessed as fractional inhibitory concentration index in presence of ciprofloxacin incubated for 18 hrs by broth microdilution method; type: functional; in short: as §1
Pseudomonas aeruginosa [12] = experiment: Synergistic antibacterial activity against MDR/XDR Pseudomonas aeruginosa isolate 100036 harboring GyrA T83I mutant assessed as fractional inhibitory concentration index in presence of minocycline incubated for 18 hrs by broth microdilution method; type: functional; in short: as §1
Pseudomonas aeruginosa [13] = experiment: Synergistic antibacterial activity against wild type Pseudomonas aeruginosa PAO1 assessed as fractional inhibitory concentration index in presence of minocycline incubated for 18 hrs by broth microdilution method; type: functional
In short: (§3)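 Checkerboard titration of the adjuvant against the antibiotic, run under the CLSI microdilution conditions (MHB, 5 × 10^5 CFU/mL, 18 h, 37 °C). Each agent's FIC is its MIC in combination divided by its MIC alone; FICI is the sum of the two FICs. FICI ≤0.5 was read as synergy, >0.5–4.0 as no interaction, and >4.0 as antagonism.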

Pseudomonas aeruginosa [14] = experiment: Synergistic antibacterial activity against MDR/XDR Pseudomonas aeruginosa isolate 100036 harboring T83I mutant assessed as fractional inhibitory concentration index in presence of rifampicin incubated for 18 hrs by broth microdilution method; type: functional; in short: as §1
Pseudomonas aeruginosa [15] = experiment: Synergistic antibacterial activity against MDR/XDR Pseudomonas aeruginosa isolate PA262-101856 harboring GyrA T83I mutant assessed as fractional inhibitory concentration index in presence of rifampicin incubated for 18 hrs by broth microdilution method; type: functional; in short: as §1
Pseudomonas aeruginosa [16] = experiment: Synergistic antibacterial activity against MDR/XDR Pseudomonas aeruginosa isolate PA260-97103 harboring GyrA T83I mutant assessed as fractional inhibitory concentration index in presence of minocycline incubated for 18 hrs by broth microdilution method; type: functional; in short: as §1
Pseudomonas aeruginosa [17] = experiment: Antimicrobial activity against MDR/XDR Pseudomonas aeruginosa isolate PA259-96918 harboring GyrA Thr83Ile mutant incubated for 18 hrs by broth microdilution method; type: functional; settings: isolate PA259-96918, 18 h; in short: as §2
Pseudomonas aeruginosa [18] = experiment: Antimicrobial activity against MDR/XDR Pseudomonas aeruginosa isolate 91433 devoid of GyrA Thr83Ile mutant incubated for 18 hrs by broth microdilution method; type: functional; settings: isolate 91433, 18 h; in short: as §2
Pseudomonas aeruginosa [19] = experiment: Synergistic antibacterial activity against MDR/XDR Pseudomonas aeruginosa isolate PA259-96918 harboring GyrAT83I mutant assessed as fractional inhibitory concentration index in presence of minocycline incubated for 18 hrs by broth microdilution method; type: functional; in short: as §1
Pseudomonas aeruginosa [20] = experiment: Synergistic antibacterial activity against MDR/XDR Pseudomonas aeruginosa isolate 101885 harboring T83I mutant assessed as fractional inhibitory concentration index in presence of rifampicin incubated for 18 hrs by broth microdilution method; type: functional; in short: as §1
Pseudomonas aeruginosa [21] = experiment: Synergistic antibacterial activity against MDR/XDR Pseudomonas aeruginosa isolate 91433 devoid of GyrA T83I mutant assessed as fractional inhibitory concentration index in presence of ciprofloxacin incubated for 18 hrs by broth microdilution method; type: functional; in short: as §1
HepG2 [22] = experiment: Cytotoxicity against human HepG2 cells at 50 uM incubated for 48 hrs by PrestoBlue dye based fluorescence assay; type: cell-based; settings: hepg2, 48 h
Pseudomonas aeruginosa [23] = experiment: Synergistic antibacterial activity against MDR/XDR Pseudomonas aeruginosa isolate PA264-104354 harboring GyrA T83I mutant assessed as fractional inhibitory concentration index in presence of minocycline incubated for 18 hrs by broth microdilution method; type: functional; in short: as §1
Klebsiella pneumoniae = experiment: Synergistic antibacterial activity against Klebsiella pneumoniae 116381 assessed as fractional inhibitory concentration index in presence of minocycline incubated for 18 hrs by broth dilution method; type: functional; in short: as §3
HEK293 [24] = experiment: Cytotoxicity against HEK293 cells at 50 uM incubated for 48 hrs by PrestoBlue dye based fluorescence assay; type: cell-based; settings: human, hek293, 48 h
HEK293 [25] = experiment: Cytotoxicity against HEK293 cells at 50 uM incubated for 48 hrs in presence of 50 uM rifampicin by PrestoBlue dye based fluorescence assay; type: cell-based; settings: human, hek293, 48 h
Enterobacter cloacae [26] = experiment: Synergistic antibacterial activity against Enterobacter cloacae 117029 assessed as fractional inhibitory concentration index in presence of minocycline incubated for 18 hrs by broth dilution method; type: functional; in short: as §3
Enterobacter cloacae [27] = experiment: Synergistic antibacterial activity against Enterobacter cloacae 117029 assessed as fractional inhibitory concentration index in presence of rifampicin incubated for 18 hrs by broth dilution method; type: functional; in short: as §3
HepG2 [28] = experiment: Cytotoxicity against human HepG2 cells at 50 uM incubated for 48 hrs in presence of 50 uM rifampicin by PrestoBlue dye based fluorescence assay; type: cell-based; settings: hepg2, 48 h

Cl.Cl.Cl.Cl.Cl.Cl.NC[C@H]1O[C@H](O[C@H]2[C@H](OCCCCCCCCCCN3CCN(Cc4cccc5ccccc45)CC3)[C@@H](O)[C@H](N)C[C@@H]2N)[C@H](N)C[C@@H]1O
fractional inhibitory concentration index (FICI) (Pseudomonas aeruginosa [1]): 0.02 | MIC (Pseudomonas aeruginosa [2]): 256 mg/L | fractional inhibitory concentration index (FICI) (Pseudomonas aeruginosa [3]): 0.063 - 0.078 | fractional inhibitory concentration index (FICI) (Pseudomonas aeruginosa [4]): 0.05 | fractional inhibitory concentration index (FICI) (Pseudomonas aeruginosa [5]): 0.5 | MIC (Pseudomonas aeruginosa [6]): 512 mg/L | fractional inhibitory concentration index (FICI) (Pseudomonas aeruginosa [7]): 0.13 | fractional inhibitory concentration index (FICI) (Pseudomonas aeruginosa [8]): 0.004 - 0.006 | fractional inhibitory concentration index (FICI) (Pseudomonas aeruginosa [9]): 0.063 - 0.07 | Retention_time [10]: 12.917 min | fractional inhibitory concentration index (FICI) (Pseudomonas aeruginosa [11]): 0.16 | fractional inhibitory concentration index (FICI) (Pseudomonas aeruginosa [12]): 0.031 - 0.033 | fractional inhibitory concentration index (FICI) (Pseudomonas aeruginosa [13]): 0.09 | fractional inhibitory concentration index (FICI) (Pseudomonas aeruginosa [14]): 0.004 - 0.012 | fractional inhibitory concentration index (FICI) (Pseudomonas aeruginosa [15]): 0.02 | fractional inhibitory concentration index (FICI) (Pseudomonas aeruginosa [16]): 0.09 | MIC (Pseudomonas aeruginosa [17]): > 512 mg/L | MIC (Pseudomonas aeruginosa [18]): 32 mg/L | fractional inhibitory concentration index (FICI) (Pseudomonas aeruginosa [19]): 0.016 - 0.031 | fractional inhibitory concentration index (FICI) (Pseudomonas aeruginosa [20]): 0.02 | fractional inhibitory concentration index (FICI) (Pseudomonas aeruginosa [21]): 0.38

Cl.Cl.Cl.Cl.Cl.NC[C@H]1O[C@H](O[C@H]2[C@H](OCCCCCCCCCCCCN3CCN(c4cc5c(cc4F)c(=O)c(C(=O)O)cn5C4CC4)CC3)[C@@H](O)[C@H](N)C[C@@H]2N)[C@H](N)C[C@@H]1O
fractional inhibitory concentration index (FICI) (Pseudomonas aeruginosa [1]): 0.047 | MIC (Pseudomonas aeruginosa [2]): 64 mg/L | Activity (HepG2 [22]): Non-Toxic | fractional inhibitory concentration index (FICI) (Pseudomonas aeruginosa [23]): 0.039 | fractional inhibitory concentration index (FICI) (Klebsiella pneumoniae): 0.063 - 0.07 | Activity (HEK293 [24]): Non-Toxic | fractional inhibitory concentration index (FICI) (Pseudomonas aeruginosa [8]): 0.008 - 0.016 | Activity (HEK293 [25]): Non-Toxic | Retention_time [10]: 14.945 min | fractional inhibitory concentration index (FICI) (Pseudomonas aeruginosa [13]): 0.047 | fractional inhibitory concentration index (FICI) (Enterobacter cloacae [26]): 0.125 | MIC (Pseudomonas aeruginosa [17]): > 128 mg/L | fractional inhibitory concentration index (FICI) (Pseudomonas aeruginosa [19]): 0.031 - 0.063 | fractional inhibitory concentration index (FICI) (Enterobacter cloacae [27]): 0.023 | Activity (HepG2 [28]): Non-Toxic

COc1c(N2C[C@@H]3CCCN(CCCCCCCCCCCCO[C@@H]4[C@@H](O)[C@H](N)C[C@H](N)[C@H]4O[C@H]4O[C@H](CN)[C@@H](O)C[C@H]4N)[C@@H]3C2)c(F)cc2c(=O)c(C(=O)O)cn(C3CC3)c12.Cl.Cl.Cl.Cl.Cl
fractional inhibitory concentration index (FICI) (Pseudomonas aeruginosa [1]): 0.07 | MIC (Pseudomonas aeruginosa [2]): 32 mg/L | Activity (HepG2 [22]): Non-Toxic | fractional inhibitory concentration index (FICI) (Pseudomonas aeruginosa [23]): 0.05 | fractional inhibitory concentration index (FICI) (Klebsiella pneumoniae): 0.063 - 78 | Activity (HEK293 [24]): Non-Toxic | fractional inhibitory concentration index (FICI) (Pseudomonas aeruginosa [3]): 0.25 - 0.27 | fractional inhibitory concentration index (FICI) (Pseudomonas aeruginosa [4]): 0.25 | fractional inhibitory concentration index (FICI) (Pseudomonas aeruginosa [5]): 0.16 | MIC (Pseudomonas aeruginosa [6]): 64 mg/L | fractional inhibitory concentration index (FICI) (Pseudomonas aeruginosa [7]): 0.16 | fractional inhibitory concentration index (FICI) (Pseudomonas aeruginosa [8]): 0.004 - 0.01 | fractional inhibitory concentration index (FICI) (Pseudomonas aeruginosa [9]): 0.08 | Activity (HEK293 [25]): Non-Toxic | Retention_time [10]: 14.585 min | fractional inhibitory concentration index (FICI) (Pseudomonas aeruginosa [11]): 0.25 | fractional inhibitory concentration index (FICI) (Pseudomonas aeruginosa [12]): 0.06 | fractional inhibitory concentration index (FICI) (Pseudomonas aeruginosa [13]): 0.38 | fractional inhibitory concentration index (FICI) (Pseudomonas aeruginosa [14]): 0.01 | fractional inhibitory concentration index (FICI) (Pseudomonas aeruginosa [15]): 0.008 - 0.02 | fractional inhibitory concentration index (FICI) (Enterobacter cloacae [26]): 0.19 | fractional inhibitory concentration index (FICI) (Pseudomonas aeruginosa [16]): 0.09 | MIC (Pseudomonas aeruginosa [17]): > 256 mg/L | MIC (Pseudomonas aeruginosa [18]): 32 mg/L | fractional inhibitory concentration index (FICI) (Pseudomonas aeruginosa [19]): 0.03 - 0.04 | fractional inhibitory concentration index (FICI) (Pseudomonas aeruginosa [20]): 0.05 | fractional inhibitory concentration index (FICI) (Enterobacter cloacae [27]): 0.06 | Activity (HepG2 [28]): Non-Toxic | fractional inhibitory concentration index (FICI) (Pseudomonas aeruginosa [21]): 0.25

Source: ChEMBL document CHEMBL4354800, “Amphiphilic nebramine-based hybrids Rescue legacy antibiotics from intrinsic resistance in multidrug-resistant Gram-negative bacilli” (Eur J Med Chem, 2019)
